# Results reported in ChEMBL document CHEMBL4689842, “EUbOPEN Chemogenomics Library wave 1” (2021).
# Test system: HEK-293T
# Experiment: Multiplex assay against HEK293T;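 as to Population Tubulin-Different-Phenotype (%): share of the cells with healthy nuclei that show this phenotype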
# Type: toxicity, cell-based
# Settings: human
# Summary of the method: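 Per cents of healthy-nucleus cells form the tubulin, mitochondrial-mass and membrane-permeability phenotype values. Live cells were stained at seeding with Hoechst33342, BioTracker Green Microtubule Cytoskeleton Dye, MitoTracker Red and Annexin V Alexa Fluor 680. After compound addition they were imaged on a CQ1 microscope at 37°C and 5% CO2, and CellPathfinder machine-learning gating split them into Hoechst high-intensity objects or normal cells, normal cells into healthy, pyknosed or fragmented nuclei, and pyknosed cells into mitotic or apoptotic.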
# [1] = 12 h, 1 µM, compound concentration 1 uM, replicate 1
# [2] = 12 h, 1 µM, compound concentration 1 uM, replicate 2
# [3] = 12 h, 10 µM, compound concentration 10 uM, replicate 1
# [4] = 12 h, 10 µM, compound concentration 10 uM, replicate 2
# [5] = 24 h, 1 µM, compound concentration 1 uM, replicate 1
# [6] = 24 h, 1 µM, compound concentration 1 uM, replicate 2
# [7] = 24 h, 10 µM, compound concentration 10 uM, replicate 1
# [8] = 24 h, 10 µM, compound concentration 10 uM, replicate 2
# [9] = 48 h, 1 µM, compound concentration 1 uM, replicate 1
# [10] = 48 h, 1 µM, compound concentration 1 uM, replicate 2
# [11] = 48 h, 10 µM, compound concentration 10 uM, replicate 1
# [12] = 48 h, 10 µM, compound concentration 10 uM, replicate 2
smiles,measurement,setting,value
CN1CCC(=C2c3ccccc3CC(=O)c3sccc32)CC1.O=C(O)/C=C/C(=O)O [KETOTIFEN FUMARATE],Population Apoptotic (%),[1],46%
same,Population Fragmented Nuclei (%),[1],10%
same,Population Healthy Nuclei (%),[1],37%
same,Population Hoechst High Intensity Objects (%),[1],13%
same,Population Membrane Permeable-Phenotype (%),[1],5%
same,Population Mitochondria Different-Phenotype (%),[1],73%
same,Population Mitotic Cells (%),[1],53%
same,Population Normal (%),[1],86%
same,Population Pyknosed Nuclei (%),[1],51%
same,Population Tubulin-Different-Phenotype (%),[1],40%
same,Total Cell Count,[1],288
same,Population Apoptotic (%),[2],13%
same,Population Fragmented Nuclei (%),[2],4%
same,Population Healthy Nuclei (%),[2],40%
same,Population Hoechst High Intensity Objects (%),[2],4%
same,Population Membrane Permeable-Phenotype (%),[2],12%
same,Population Mitochondria Different-Phenotype (%),[2],17%
same,Population Mitotic Cells (%),[2],86%
same,Population Normal (%),[2],95%
same,Population Pyknosed Nuclei (%),[2],54%
same,Population Tubulin-Different-Phenotype (%),[2],28%
same,Total Cell Count,[2],211
same,Population Apoptotic (%),[3],71%
same,Population Fragmented Nuclei (%),[3],11%
same,Population Healthy Nuclei (%),[3],28%
same,Population Hoechst High Intensity Objects (%),[3],10%
same,Population Membrane Permeable-Phenotype (%),[3],4%
same,Population Mitochondria Different-Phenotype (%),[3],98%
same,Population Mitotic Cells (%),[3],28%
same,Population Normal (%),[3],89%
same,Population Pyknosed Nuclei (%),[3],60%
same,Population Tubulin-Different-Phenotype (%),[3],97%
same,Total Cell Count,[3],298
same,Population Apoptotic (%),[4],54%
same,Population Fragmented Nuclei (%),[4],7%
same,Population Healthy Nuclei (%),[4],22%
same,Population Hoechst High Intensity Objects (%),[4],5%
same,Population Membrane Permeable-Phenotype (%),[4],0%
same,Population Mitochondria Different-Phenotype (%),[4],100%
same,Population Mitotic Cells (%),[4],45%
same,Population Normal (%),[4],94%
same,Population Pyknosed Nuclei (%),[4],69%
same,Population Tubulin-Different-Phenotype (%),[4],100%
same,Total Cell Count,[4],177
same,Population Apoptotic (%),[5],50%
same,Population Fragmented Nuclei (%),[5],12%
same,Population Healthy Nuclei (%),[5],42%
same,Population Hoechst High Intensity Objects (%),[5],8%
same,Population Membrane Permeable-Phenotype (%),[5],7%
same,Population Mitochondria Different-Phenotype (%),[5],67%
same,Population Mitotic Cells (%),[5],49%
same,Population Normal (%),[5],91%
same,Population Pyknosed Nuclei (%),[5],44%
same,Population Tubulin-Different-Phenotype (%),[5],49%
same,Total Cell Count,[5],307
same,Population Apoptotic (%),[6],13%
same,Population Fragmented Nuclei (%),[6],3%
same,Population Healthy Nuclei (%),[6],55%
same,Population Hoechst High Intensity Objects (%),[6],2%
same,Population Membrane Permeable-Phenotype (%),[6],14%
same,Population Mitochondria Different-Phenotype (%),[6],20%
same,Population Mitotic Cells (%),[6],86%
same,Population Normal (%),[6],97%
same,Population Pyknosed Nuclei (%),[6],41%
same,Population Tubulin-Different-Phenotype (%),[6],48%
same,Total Cell Count,[6],251
same,Population Apoptotic (%),[7],75%
same,Population Fragmented Nuclei (%),[7],12%
same,Population Healthy Nuclei (%),[7],32%
same,Population Hoechst High Intensity Objects (%),[7],11%
same,Population Membrane Permeable-Phenotype (%),[7],1%
same,Population Mitochondria Different-Phenotype (%),[7],97%
same,Population Mitotic Cells (%),[7],24%
same,Population Normal (%),[7],88%
same,Population Pyknosed Nuclei (%),[7],55%
same,Total Cell Count,[7],313
same,Population Apoptotic (%),[8],74%
same,Population Fragmented Nuclei (%),[8],4%
same,Population Healthy Nuclei (%),[8],35%
same,Population Hoechst High Intensity Objects (%),[8],4%
same,Population Membrane Permeable-Phenotype (%),[8],3%
same,Population Mitochondria Different-Phenotype (%),[8],95%
same,Population Mitotic Cells (%),[8],25%
same,Population Normal (%),[8],95%
same,Population Pyknosed Nuclei (%),[8],59%
same,Population Tubulin-Different-Phenotype (%),[8],98%
same,Total Cell Count,[8],180
same,Population Apoptotic (%),[9],35%
same,Population Fragmented Nuclei (%),[9],12%
same,Population Healthy Nuclei (%),[9],40%
same,Population Hoechst High Intensity Objects (%),[9],15%
same,Population Membrane Permeable-Phenotype (%),[9],7%
same,Population Mitochondria Different-Phenotype (%),[9],52%
same,Population Mitotic Cells (%),[9],64%
same,Population Normal (%),[9],84%
same,Population Pyknosed Nuclei (%),[9],46%
same,Population Tubulin-Different-Phenotype (%),[9],52%
same,Total Cell Count,[9],369
same,Population Apoptotic (%),[10],16%
same,Population Fragmented Nuclei (%),[10],4%
same,Population Healthy Nuclei (%),[10],79%
same,Population Hoechst High Intensity Objects (%),[10],4%
same,Population Membrane Permeable-Phenotype (%),[10],10%
same,Population Mitochondria Different-Phenotype (%),[10],11%
same,Population Mitotic Cells (%),[10],83%
same,Population Normal (%),[10],95%
same,Population Pyknosed Nuclei (%),[10],16%
same,Population Tubulin-Different-Phenotype (%),[10],38%
same,Total Cell Count,[10],468
same,Population Apoptotic (%),[11],71%
same,Population Fragmented Nuclei (%),[11],21%
same,Population Healthy Nuclei (%),[11],40%
same,Population Hoechst High Intensity Objects (%),[11],13%
same,Population Membrane Permeable-Phenotype (%),[11],2%
same,Population Mitochondria Different-Phenotype (%),[11],93%
same,Population Mitotic Cells (%),[11],28%
same,Population Normal (%),[11],86%
same,Population Pyknosed Nuclei (%),[11],38%
same,Population Tubulin-Different-Phenotype (%),[11],95%
same,Total Cell Count,[11],362
same,Population Apoptotic (%),[12],72%
same,Population Fragmented Nuclei (%),[12],2%
same,Population Healthy Nuclei (%),[12],70%
same,Population Hoechst High Intensity Objects (%),[12],4%
same,Population Membrane Permeable-Phenotype (%),[12],5%
same,Population Mitochondria Different-Phenotype (%),[12],86%
same,Population Mitotic Cells (%),[12],27%
same,Population Normal (%),[12],95%
same,Population Pyknosed Nuclei (%),[12],26%
same,Population Tubulin-Different-Phenotype (%),[12],93%
same,Total Cell Count,[12],215
